SMILES strings stand for the structures. In brackets after ≈: the same amount, converted by molar mass. Where a SMILES comes first, the peptide text is derived from it. [ ]: non-standard residue; d: D form. Orn = NCCC[C@H](N)C(=O)O

For data set [1], the system named is Bacillus subtilis. Nature of the data set: Antibacterial activity against Bacillus subtilis NBRC 3513 after overnight incubation by medium dilution method. The format is functional. The procedure, abridged:
(§1)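 MIC by medium dilution with an inoculum of 10⁶ organisms per ml. Value is the minimum inhibitory concentration.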

In data set [2] the test system is Priestia megaterium. Put plainly: Antibacterial activity against Bacillus megaterium ATCC 19213 after overnight incubation by medium dilution method. It is filed as functional. An outline of the steps:
as §1

Data set [3] relates to Staphylococcus epidermidis. Nature of the data set: Antibacterial activity against Staphylococcus epidermidis NBRC 12993 after overnight incubation by medium dilution method. The format is functional. The procedure, abridged:
as §1

The test system of data set [4] is Staphylococcus aureus. Put plainly: Antibacterial activity against Staphylococcus aureus NBRC 12732 after overnight incubation by medium dilution method. It is filed as functional. An outline of the steps: as §1
The test system of data set [5] is Pseudomonas aeruginosa. Put plainly: Antibacterial activity against Pseudomonas aeruginosa NBRC 3080 after overnight incubation by medium dilution method. It is filed as functional. The procedure, abridged:
as §1

The subject of data set [6] is Escherichia coli. Put plainly: Antibacterial activity against Escherichia coli NBRC l2734 after overnight incubation by medium dilution method. The format is functional. An outline of the steps:
as §1

Data set [7] is described as follows: Cytotoxicity against human RBC assessed induction of hemolysis at […] after 30 mins microtiter plate reader analysis. The following applies: erythrocyte, 0.5 h. It is filed as cell-based.

One may read the MIC as the smallest concentration in the dilution series that meets the test's criterion for growth inhibition. Low values mean inhibition by little substance, high ones a need for much substance. Turning to `CC(C)C[C@@H]1NC(=O)[C@H](CCCN)NC(=O)[C@H](C)NC(=O)[C@@H](Cc2ccc(O)cc2)NC(=O)[C@@H]2CCCN2C(=O)[C@@H](Cc2ccccc2)NC(=O)[C@H](CC(C)C)NC(=O)[C@H](CCCN)NC(=O)[C@H](C)NC(=O)[C@@H](Cc2ccc(O)cc2)NC(=O)[C@@H]2CCCN2C(=O)[C@@H](Cc2ccccc2)NC1=O`, the MIC in data set [1] is 12.5 µg/mL (≈ 8.85 µM); in data set [2] it was 12.5 µg/mL (≈ 8.85 µM); in data set [3], 25 µg/mL (≈ 17.7 µM); in data set [4] it was 6.25 µg/mL (≈ 4.43 µM); in data set [5], more than 100 µg/mL; in data set [6], more than 100 µg/mL. Also, in data set [7], the Activity result is listed as “Non-toxic”.

On to `CC(C)C[C@@H]1NC(=O)[C@H](C)NC(=O)[C@H](C(C)C)NC(=O)[C@@H](Cc2ccc(O)cc2)NC(=O)[C@@H]2CCCN2C(=O)[C@@H](Cc2ccccc2)NC(=O)[C@H](CC(C)C)NC(=O)[C@H](C)NC(=O)[C@H](C(C)C)NC(=O)[C@@H](Cc2ccc(O)cc2)NC(=O)[C@@H]2CCCN2C(=O)[C@@H](Cc2ccccc2)NC1=O`, for which the MIC in data set [1], in data set [2], in data set [3], in data set [4], in data set [5] and in data set [6] was more than 50 µg/mL each time. Also, the Activity result in data set [7] is “Non-toxic”.

For the compound `CC(C)[C@@H]1NC(=O)[C@@H](Cc2ccc(O)cc2)NC(=O)[C@@H]2CCCN2C(=O)[C@@H](Cc2ccccc2)NC(=O)[C@H](C)NC(=O)[C@H](CCCN)NC(=O)[C@H](C(C)C)NC(=O)[C@@H](Cc2ccc(O)cc2)NC(=O)[C@@H]2CCCN2C(=O)[C@@H](Cc2ccccc2)NC(=O)[C@H](C)NC(=O)[C@H](CCCN)NC1=O`, the MIC was 100 µg/mL (≈ 72.3 µM) in data set [1]; 100 µg/mL (≈ 72.3 µM) in data set [2]; more than 100 µg/mL in data set [3]; 100 µg/mL (≈ 72.3 µM) in data set [4]; more than 100 µg/mL in data set [5]; more than 100 µg/mL in data set [6]. In addition, the Activity entry in data set [7] is listed as “Non-toxic”.

For `CC(C)C[C@@H]1NC(=O)[C@H](CCCN)NC(=O)[C@H](C(C)C)NC(=O)[C@@H](Cc2ccc(O)cc2)NC(=O)[C@@H]2CCCN2C(=O)[C@@H](C)NC(=O)[C@H](CC(C)C)NC(=O)[C@H](CCCN)NC(=O)[C@H](C(C)C)NC(=O)[C@@H](Cc2ccc(O)cc2)NC(=O)[C@@H]2CCCN2C(=O)[C@@H](C)NC1=O`, the MIC in data set [1], in data set [2], in data set [3], in data set [4], in data set [5] and in data set [6] was more than 100 µg/mL in each case. The Activity result in data set [7] is listed as “Non-toxic”.

Turning to `CC(C)C[C@@H]1NC(=O)[C@H](CCCN)NC(=O)[C@H](C(C)C)NC(=O)[C@@H](Cc2ccc(O)cc2)NC(=O)[C@H](C)NC(=O)[C@@H](Cc2ccccc2)NC(=O)[C@H](CC(C)C)NC(=O)[C@H](CCCN)NC(=O)[C@H](C(C)C)NC(=O)[C@@H](Cc2ccc(O)cc2)NC(=O)[C@H](C)NC(=O)[C@@H](Cc2ccccc2)NC1=O`, the minimum inhibitory concentration (MIC) in data set [1] is 12.5 µg/mL (≈ 8.83 µM); in data set [2], 25 µg/mL (≈ 17.7 µM); in data set [3], 50 µg/mL (≈ 35.3 µM); in data set [4] it was 12.5 µg/mL (≈ 8.83 µM); in data set [5] it was more than 100 µg/mL; in data set [6], more than 100 µg/mL. Besides, the Activity result in data set [7] is recorded as “Non-toxic”.

For `CC(C)C[C@@H]1NC(=O)[C@H](CCCN)NC(=O)[C@H](CCCCN)NC(=O)[C@@H](Cc2ccc(O)cc2)NC(=O)[C@@H]2CCCN2C(=O)[C@@H](Cc2ccccc2)NC(=O)[C@H](CC(C)C)NC(=O)[C@H](CCCN)NC(=O)[C@H](CCCCN)NC(=O)[C@@H](Cc2ccc(O)cc2)NC(=O)[C@@H]2CCCN2C(=O)[C@@H](Cc2ccccc2)NC1=O`, the MIC in data set [1], in data set [2], in data set [3], in data set [4], in data set [5] and in data set [6] was more than 100 µg/mL in each case. In addition, the Activity entry in data set [7] is on record as “Non-toxic”.

Regarding `CC(C)C[C@@H]1NC(=O)[C@H](CCCN)NC(=O)[C@H](C(C)C)NC(=O)[C@@H](Cc2ccc(O)cc2)NC(=O)[C@H](CO)NC(=O)[C@@H](Cc2ccccc2)NC(=O)[C@H](CC(C)C)NC(=O)[C@H](CCCN)NC(=O)[C@H](C(C)C)NC(=O)[C@@H](Cc2ccc(O)cc2)NC(=O)[C@H](CO)NC(=O)[C@@H](Cc2ccccc2)NC1=O`, the MIC in data set [1] is 25 µg/mL (≈ 17.3 µM); in data set [2] it was 50 µg/mL (≈ 34.5 µM); in data set [3], 50 µg/mL (≈ 34.5 µM); in data set [4] it was 12.5 µg/mL (≈ 8.63 µM); in data set [5] it was more than 100 µg/mL; in data set [6], more than 100 µg/mL. For the same compound, in data set [7], the Activity entry is given as “Non-toxic”.

With `CC(C)C[C@@H]1NC(=O)[C@H](CCCN)NC(=O)[C@H](C(C)C)NC(=O)[C@@H](Cc2ccc(O)cc2)NC(=O)[C@H](CCCCN)NC(=O)[C@@H](Cc2ccccc2)NC(=O)[C@H](CC(C)C)NC(=O)[C@H](CCCN)NC(=O)[C@H](C(C)C)NC(=O)[C@@H](Cc2ccc(O)cc2)NC(=O)[C@H](CCCCN)NC(=O)[C@@H](Cc2ccccc2)NC1=O`, the MIC in data set [1] came to 6.25 µg/mL (≈ 4.09 µM); in data set [2] it was 6.25 µg/mL (≈ 4.09 µM); in data set [3], 6.25 µg/mL (≈ 4.09 µM); in data set [4] it was 6.25 µg/mL (≈ 4.09 µM); in data set [5], 100 µg/mL (≈ 65.4 µM); in data set [6] it was 25 µg/mL (≈ 16.3 µM). Besides, in data set [7], the Activity entry was “Non-toxic”.

Regarding `CC(C)C[C@@H]1NC(=O)[C@H](CCCN)NC(=O)[C@H](C(C)C)NC(=O)[C@@H](Cc2ccc(O)cc2)NC(=O)[C@H](CCCNC(=N)N)NC(=O)[C@@H](Cc2ccccc2)NC(=O)[C@H](CC(C)C)NC(=O)[C@H](CCCN)NC(=O)[C@H](C(C)C)NC(=O)[C@@H](Cc2ccc(O)cc2)NC(=O)[C@H](CCCNC(=N)N)NC(=O)[C@@H](Cc2ccccc2)NC1=O`, the MIC in data set [1] turned out to be 6.25 µg/mL (≈ 3.94 µM); in data set [2], 6.25 µg/mL (≈ 3.94 µM); in data set [3], 6.25 µg/mL (≈ 3.94 µM); in data set [4], 6.25 µg/mL (≈ 3.94 µM); in data set [5], 50 µg/mL (≈ 31.5 µM); in data set [6], 12.5 µg/mL (≈ 7.88 µM). Also, the Activity result in data set [7] is listed as “Non-toxic”.

For `CC(C)C[C@@H]1NC(=O)[C@H](CCCN)NC(=O)[C@H](C(C)C)NC(=O)[C@@H](C)NC(=O)[C@@H]2CCCN2C(=O)[C@@H](Cc2ccccc2)NC(=O)[C@H](CC(C)C)NC(=O)[C@H](CCCN)NC(=O)[C@H](C(C)C)NC(=O)[C@@H](C)NC(=O)[C@@H]2CCCN2C(=O)[C@@H](Cc2ccccc2)NC1=O` (cyclo(L[dF]P[dA]V[Orn]L[dF]P[dA]V[Orn])), the MIC in data set [1] is 12.5 µg/mL (≈ 9.74 µM); in data set [2] it was 12.5 µg/mL (≈ 9.74 µM); in data set [3], 25 µg/mL (≈ 19.5 µM); in data set [4] it was 12.5 µg/mL (≈ 9.74 µM); in data set [5] it was more than 100 µg/mL; in data set [6], more than 100 µg/mL. The Activity result in data set [7] is given as “Non-toxic”.

With `CC(C)C[C@@H]1NC(=O)[C@H](CCCN)NC(=O)[C@H](C(C)C)NC(=O)[C@@H](Cc2ccc(O)cc2)NC(=O)[C@@H]2CCCN2C(=O)[C@@H](Cc2ccccc2)NC(=O)[C@H](CC(C)C)NC(=O)[C@H](CCCN)NC(=O)[C@H](C(C)C)NC(=O)[C@@H](Cc2ccc(O)cc2)NC(=O)[C@@H]2CCCN2C(=O)[C@@H](Cc2ccccc2)NC1=O` [GRATISIN], the MIC in data set [1] is 6.25 µg/mL (≈ 4.26 µM); in data set [2], 6.25 µg/mL (≈ 4.26 µM); in data set [3] it was 12.5 µg/mL (≈ 8.52 µM); in data set [4], 6.25 µg/mL (≈ 4.26 µM); in data set [5] it was 100 µg/mL (≈ 68.1 µM); in data set [6], 100 µg/mL (≈ 68.1 µM). The Activity result in data set [7] is listed as “Toxic”.
